Several values for one entry are separate records, joined by “and”; a condition that tells them apart may be missing. Identical values can stand only once.
Tests used:
[1] = molecular target: Norepinephrine transporter (Rattus norvegicus, UniProt Q9WTR4); assay: Inhibition of [3H]NE uptake by Norepinephrine transporter of rat occipital cortex synaptosomes; assay type: subcellular, Brain
Summary of the method: (§1)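 Rat parietal and occipital cortex P2 synaptosomes in ice-cold modified KRH buffer; preincubated with drug 30 min at 37 °C, then [3H]NE 8-10 nM added for 5 min. Stopped with cold Na-free glucosamine buffer, then filtered; scintillation counting. Specific uptake defined with 3 µM desipramine. Ki from IC50 using Km 54 nM. Six drug concentrations in triplicate, 2-5 experiments.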

Rattus norvegicus [2] = organism: Rattus norvegicus; assay: Compound was evaluated for its ability to antagonizing norepinephrine (NE) high affinity uptake was determined using [3H]NE on synaptosomes prepared from rat occipital cortices.; assay type: functional; details: Brain; summary of the method: as §1
Rattus norvegicus [3] = organism: Rattus norvegicus; assay: Compound was evaluated for its ability to antagonizing serotonin high affinity uptake was determined using [3H]5-HT on synaptosomes prepared from rat midbrain or parietal cortices.; assay type: functional; details: Brain
[4] = molecular target: Sodium-dependent serotonin transporter (Rattus norvegicus, UniProt P31652); assay: Inhibition of [3H]5-HT uptake by Serotonin transporter of rat midbrain or parietal synaptosomes; assay type: subcellular, Brain
Sodium-dependent serotonin transporter, sequence (P31652 whole entry): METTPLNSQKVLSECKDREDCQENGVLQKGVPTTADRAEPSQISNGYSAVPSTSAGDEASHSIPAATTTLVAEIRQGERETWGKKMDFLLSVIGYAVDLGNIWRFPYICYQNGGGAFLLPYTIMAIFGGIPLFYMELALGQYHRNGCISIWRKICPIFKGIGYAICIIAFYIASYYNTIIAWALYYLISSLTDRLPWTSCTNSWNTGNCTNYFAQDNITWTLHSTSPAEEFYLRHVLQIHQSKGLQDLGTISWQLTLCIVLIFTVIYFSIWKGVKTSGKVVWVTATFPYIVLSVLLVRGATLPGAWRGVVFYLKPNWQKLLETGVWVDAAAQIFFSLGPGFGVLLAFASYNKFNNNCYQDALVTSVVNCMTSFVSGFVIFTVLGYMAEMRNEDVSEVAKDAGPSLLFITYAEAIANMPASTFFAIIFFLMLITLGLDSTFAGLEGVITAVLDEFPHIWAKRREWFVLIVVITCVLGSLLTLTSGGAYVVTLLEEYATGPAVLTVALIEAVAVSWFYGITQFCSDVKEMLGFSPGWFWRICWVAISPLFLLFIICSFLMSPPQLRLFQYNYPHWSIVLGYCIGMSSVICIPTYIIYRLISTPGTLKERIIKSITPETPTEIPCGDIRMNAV
Summary of the method: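 Rat midbrain P2 synaptosomes in modified KRH buffer; preincubated with drug 30 min at 37 °C, then [3H]5-HT 4-5 nM for 5 min. Stopped with cold Na-free glucosamine buffer, then filtered; scintillation counting. […] Ki from IC50 using Km 53 nM. Six drug concentrations in triplicate, 2-5 experiments.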

[5] = molecular target: Sodium-dependent dopamine transporter (Rattus norvegicus, UniProt P23977); assay: Inhibition of [3H]DA uptake by dopamine transporter of rat striata synaptosomes; assay type: subcellular, Brain
Sodium-dependent dopamine transporter, sequence (P23977 whole entry): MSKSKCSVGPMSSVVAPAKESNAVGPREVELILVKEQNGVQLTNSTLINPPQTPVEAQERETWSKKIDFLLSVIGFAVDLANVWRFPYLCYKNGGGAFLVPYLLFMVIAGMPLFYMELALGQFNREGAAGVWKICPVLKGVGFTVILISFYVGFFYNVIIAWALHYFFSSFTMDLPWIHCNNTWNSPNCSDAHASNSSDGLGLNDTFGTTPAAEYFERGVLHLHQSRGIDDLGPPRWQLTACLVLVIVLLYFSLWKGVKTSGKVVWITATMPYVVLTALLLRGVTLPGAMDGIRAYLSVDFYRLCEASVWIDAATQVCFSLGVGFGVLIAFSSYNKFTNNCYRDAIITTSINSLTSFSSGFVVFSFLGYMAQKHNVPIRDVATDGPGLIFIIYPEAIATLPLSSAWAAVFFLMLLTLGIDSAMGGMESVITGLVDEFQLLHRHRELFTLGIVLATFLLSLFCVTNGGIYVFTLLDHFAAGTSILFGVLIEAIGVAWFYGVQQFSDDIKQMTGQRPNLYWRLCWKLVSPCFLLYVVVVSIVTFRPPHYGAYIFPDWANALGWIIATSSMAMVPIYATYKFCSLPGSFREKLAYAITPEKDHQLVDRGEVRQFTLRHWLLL
Summary of the method: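 Rat striatum homogenised in 0.32 M sucrose, P2 synaptosomes resuspended in KRH buffer; preincubated with drug 30 min at 37 °C, then [3H]DA 3-5 nM final for 5 min. Stopped with cold Na-free glucosamine buffer, then filtered; scintillation counting. Six concentrations in triplicate, 2-5 experiments.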

[6] = molecular target: Monoamine transporters; serotonin & dopamine (Rattus norvegicus) (UniProt P31652+P23977); assay: Relative affinity for dopamine over 5-HT transporters; assay type: protein assay
Monoamine transporters; serotonin & dopamine (Rattus norvegicus), sequence (P23977 whole entry, looked up): as the sequence (P23977 whole entry) above
Monoamine transporters; serotonin & dopamine (Rattus norvegicus), sequence (P31652 whole entry, looked up): as the sequence (P31652 whole entry) above
Summary of the method: (§2)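 Selectivity ratios calculated from Ki values of the rat synaptosomal [3H]DA, [3H]NE and [3H]5-HT uptake inhibition assays.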

Rattus norvegicus [7] = organism: Rattus norvegicus; assay: Compound was evaluated for its ability to inhibit the uptake of dopamine(DA) into nerve ending using [3H]DA on synaptosomes obtained from dissected rat striata.; assay type: functional; details: Brain
Rattus norvegicus [8] = organism: Rattus norvegicus; assay: Compound was evaluated for its ability to antagonizing norepinephrine (NE), high affinity uptake was determined using [3H]NE on synaptosomes prepared from rat occipital cortices.; details: Brain
[9] = molecular target: Monoamine transporters; Norepinephrine & serotonin (Rattus norvegicus) (UniProt P31652+Q9WTR4); assay: Relative affinity for norepinephrine over 5-HT transporters; assay type: protein assay; summary of the method: as §2

Norepinephrine transporter, sequence (Q9WTR4 whole entry): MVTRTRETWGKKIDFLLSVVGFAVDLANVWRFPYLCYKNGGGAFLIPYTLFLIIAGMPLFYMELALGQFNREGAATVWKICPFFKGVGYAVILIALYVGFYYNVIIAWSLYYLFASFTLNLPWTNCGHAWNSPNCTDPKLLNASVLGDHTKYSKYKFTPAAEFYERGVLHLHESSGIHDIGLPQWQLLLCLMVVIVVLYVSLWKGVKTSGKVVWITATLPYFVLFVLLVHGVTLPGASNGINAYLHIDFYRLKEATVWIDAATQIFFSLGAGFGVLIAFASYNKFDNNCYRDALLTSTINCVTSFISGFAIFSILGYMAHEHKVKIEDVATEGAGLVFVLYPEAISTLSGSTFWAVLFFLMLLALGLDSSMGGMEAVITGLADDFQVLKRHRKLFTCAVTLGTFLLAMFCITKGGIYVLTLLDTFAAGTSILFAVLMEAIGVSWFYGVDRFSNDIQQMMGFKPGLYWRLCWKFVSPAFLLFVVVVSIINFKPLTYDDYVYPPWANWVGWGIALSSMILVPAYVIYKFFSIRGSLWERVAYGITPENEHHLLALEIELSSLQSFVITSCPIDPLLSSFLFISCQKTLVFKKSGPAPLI

SMILES: C=Cc1ccc([C@H]2CCN(C)C[C@H]2C(=O)OC)cc1
- Ki [1]: 175 nM
- IC50 (Rattus norvegicus [2]): 204 nM
- IC50 (Rattus norvegicus [3]): 155 nM
- Ki [4]: 138 nM

SMILES: COC(=O)[C@@H]1CN(C)CC[C@@H]1c1ccc2ccccc2c1
- Ki [1]: 34 nM
- IC50 (Rattus norvegicus [3]): 8.2 nM
- Ki [4]: 7.6 nM
- Ki [5]: 21 nM
- Ratio [6]: 2.8 and 4.5
- IC50 (Rattus norvegicus [7]): 23 nM

SMILES: COC(=O)[C@H]1[C@@H](OC(=O)c2ccccc2)C[C@@H]2CC[C@H]1N2C [COCAINE]
- IC50 (Rattus norvegicus [8]): 127 nM

SMILES: C#Cc1ccc([C@H]2CCN(C)C[C@H]2C(=O)OC)cc1
- Ki [1]: 364 nM
- IC50 (Rattus norvegicus [2]): 399 nM
- IC50 (Rattus norvegicus [3]): 189 nM
- Ki [4]: 175 nM
- Ki [5]: 187 nM
- Ratio [6]: 1.1
- Ratio [9]: 2.1
- IC50 (Rattus norvegicus [7]): 213 nM

SMILES: C=CCc1ccc([C@H]2CCN(C)C[C@H]2C(=O)OC)cc1
- Ki [1]: > 1000 nM
- IC50 (Rattus norvegicus [2]): > 1200 nM
- IC50 (Rattus norvegicus [3]): 334 nM
- Ki [4]: 309 nM
- Ki [5]: 964 nM
- Ratio [6]: 3.1
- Ratio [9]: > 3.5
- IC50 (Rattus norvegicus [7]): > 1000 nM

SMILES: COC(=O)[C@@H]1CN(C)CC[C@H]1c1ccc2ccccc2c1
- Ki [1]: 27 nM
- IC50 (Rattus norvegicus [3]): 209 nM
- Ki [4]: 192 nM
- Ki [5]: 87 nM
- Ratio [6]: 0.45
- Ratio [9]: 0.14
- IC50 (Rattus norvegicus [7]): 94 nM

SMILES: COC(=O)[C@@H]1CN(C)CC[C@@H]1c1ccc(Cl)cc1
- Ki [1]: 88 nM
- IC50 (Rattus norvegicus [2]): 101 nM
- IC50 (Rattus norvegicus [3]): 440 nM
- Ki [4]: 391 nM
- Ki [5]: 69 nM
- Ratio [6]: 0.18
- Ratio [9]: 0.23
- IC50 (Rattus norvegicus [7]): 75 nM

SMILES: COC(=O)[C@@H]1CNCC[C@H]1c1ccc2ccccc2c1
- Ki [1]: 30 nM
- IC50 (Rattus norvegicus [2]): 34 nM
- IC50 (Rattus norvegicus [3]): 3.9 nM
- Ki [4]: 3.5 nM
- Ki [5]: 90 nM
- Ratio [6]: 26
- Ratio [9]: 8.6
- IC50 (Rattus norvegicus [7]): 97 nM

SMILES: CCc1ccc([C@H]2CCN(C)CC2C(=O)OC)cc1 (stereo partly specified)
- Ki [1]: > 1100 nM
- IC50 (Rattus norvegicus [2]): > 1300 nM
- IC50 (Rattus norvegicus [3]): 275 nM
- Ki [4]: 255 nM
- Ki [5]: > 1700 nM
- Ratio [6]: > 6
- Ratio [9]: > 4
- IC50 (Rattus norvegicus [7]): > 1800 nM

SMILES: COC(=O)[C@H]1CN(C)CC[C@@H]1c1ccc2ccccc2c1
- Ki [1]: 241 nM
- IC50 (Rattus norvegicus [3]): 46 nM
- Ki [4]: 42 nM
- Ki [5]: 947 nM
- Ratio [6]: 22.6
- Ratio [9]: 5.7
- IC50 (Rattus norvegicus [7]): > 1000 nM

SMILES: COC(=O)[C@H]1CN(C)CC[C@H]1c1ccc2ccccc2c1
- Ki [1]: 38 nM
- IC50 (Rattus norvegicus [3]): 13 nM
- Ki [4]: 12 nM
- Ki [5]: 271 nM
- Ratio [6]: 23
- Ratio [9]: 3.2
- IC50 (Rattus norvegicus [7]): 293 nM

SMILES: COC(=O)[C@@H]1CN(C)CC[C@@H]1c1cccc2ccccc12
- Ki [1]: 281 nM
- IC50 (Rattus norvegicus [2]): 337 nM
- IC50 (Rattus norvegicus [3]): 113 nM
- Ki [4]: 101 nM
- Ki [5]: 304 nM
- Ratio [6]: 3
- Ratio [9]: 2.8
- IC50 (Rattus norvegicus [7]): 326 nM

SMILES: CNCCC(Oc1ccc(C(F)(F)F)cc1)c1ccccc1 (stereo unspecified) [FLUOXETINE]
- IC50 (Rattus norvegicus [2]): 193 nM
- IC50 (Rattus norvegicus [3]): 8.1 nM
- IC50 (Rattus norvegicus [7]): > 4500 nM

SMILES: COC(=O)[C@@H]1CN(C)CC[C@@H]1c1ccc(-c2ccccc2)cc1
- Ki [1]: 203 nM
- IC50 (Rattus norvegicus [2]): 239 nM
- IC50 (Rattus norvegicus [3]): 67 nM
- Ki [4]: 62 nM
- Ki [5]: 173 nM
- Ratio [6]: 2.8
- Ratio [9]: 3.3
- IC50 (Rattus norvegicus [7]): 184 nM

Reference: ChEMBL document CHEMBL1133161 (J Med Chem, 2000)
